# Assay results reported in PMC4550085 (Chemical communications (Cambridge, England), 2015).
# Key:
# [1] = tested on: HeLa cells; experiment: FACS analysis of cytosolic delivery of NF-labelled CPPs; format: cell-based; conditions: 2 h; for Cytosolic delivery (MFI^NF, %): relative to Tat (100%), 5 µM NF-labelled peptide; for cytosolic delivery efficiency relative to Tat: 5 µM NF-labelled peptides
# Procedure, shortened: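 HeLa cells were exposed for 2 h to 5 µM naphthofluorescein-labelled peptide and analysed by FACS with excitation at 633 nm. Background fluorescence was subtracted from the mean fluorescence intensity (MFI). Values are relative to the Tat conjugate (100%) and are mean ± SD of three independent experiments.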
# [2] = tested on: HeLa cells; experiment: FACS analysis of total cellular uptake of Rho-labelled CPPs; format: cell-based; conditions: for Total cellular uptake (MFI^Rho, %): relative to Tat (100%), 5 µM Rho-labelled peptide, 2 h
# Procedure, shortened: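 Total uptake: HeLa cells were treated for 2 h with 5 µM rhodamine-labelled peptide and analysed by FACS with excitation at 561 nm. MFI was background-subtracted. Values are relative to the Tat conjugate (100%) and are mean ± SD of three independent experiments.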
# [3] = tested on: HeLa cells; experiment: Endosomal escape efficiency calculated from NF and Rho MFI; format: cell-based; conditions: for Endosomal escape efficiency (γ, %): relative to Tat (100%), calculated from MFI^NF/MFI^Rho; for endosomal escape efficiency relative to Tat: γ=(MFI NF/MFI Rho)/(MFI Tat NF/MFI Tat Rho), HeLa cells, 5 µM
# [4] = tested on: HeLa cells; experiment: Live-cell confocal microscopy of labelled CPPs; format: cell-based; conditions: 5 µM for 2 h
# [5] = pH titration of fluorescence intensity of the dyes and CPP-dye adducts; format: physicochemical
# [6] = cited from earlier work
# [7] = previously shown; cited from earlier work
# [8] = tested on: HeLa cells; experiment: MTT cytotoxicity assay; format: cell-based; conditions: up to 25 µM concentration
Substance,"Cytosolic delivery (MFI^NF, %) [1]","Total cellular uptake (MFI^Rho, %) [2]","Endosomal escape efficiency (γ, %) [3]",intracellular fluorescence pattern [4],"change in fluorescence intensity with pH ([5]; pH range of 5–10, Ex/Em 545/590 nm)",cytosolic delivery efficiency relative to Tat [1],"cytosolic delivery efficiency relative to Tat, pCAP-based assay [6]",endosomal escape efficiency relative to Tat [3],cytosolic delivery efficiency relative to Tat and R9 [7],"pH profile of CPP-dye adduct compared with the unmodified dye ([5]; dye attached to the glutamine side chain of cFΦR4, pH titration)","cytotoxicity, MTT assay [8]",total cellular uptake relative to Tat ([2]; 5 µM Rho-labelled peptides)
YGRKKRRQRRR [Tat],100%,100%,100%,diffuse fluorescence in both cytoplasmic and nuclear regions,,,,,,,,
rhodamine,,,,,no significant change in fluorescence intensity,,,,,,,
nonaarginine [R9],197%,114%,173%,diffuse fluorescence in both cytoplasmic and nuclear regions,,~ 2 fold,3 fold,1.7 fold,,,,
cyclo(FΦRRRRQ) (head to tail) [cFΦR4],1006%,,433%,,,~ 10 fold,12 fold,4.3 fold,4–12 fold,essentially identical pH profiles,Neither peptide showed any significant toxicity,2.3 fold
